# Assay results taken from ChEMBL document CHEMBL1126589, “Substituted 3-(phenylmethyl)-1H-indole-5-carboxamides and 1-(phenylmethyl)indole-6-carboxamides as potent, selective, orally active antagonists of the peptidoleukotrienes” (J Med Chem, 1993).
# Target: T1, Cysteinyl leukotriene receptor 1 (Cavia porcellus, UniProt Q2NNR5)
# T1 sequence (Q2NNR5 whole entry): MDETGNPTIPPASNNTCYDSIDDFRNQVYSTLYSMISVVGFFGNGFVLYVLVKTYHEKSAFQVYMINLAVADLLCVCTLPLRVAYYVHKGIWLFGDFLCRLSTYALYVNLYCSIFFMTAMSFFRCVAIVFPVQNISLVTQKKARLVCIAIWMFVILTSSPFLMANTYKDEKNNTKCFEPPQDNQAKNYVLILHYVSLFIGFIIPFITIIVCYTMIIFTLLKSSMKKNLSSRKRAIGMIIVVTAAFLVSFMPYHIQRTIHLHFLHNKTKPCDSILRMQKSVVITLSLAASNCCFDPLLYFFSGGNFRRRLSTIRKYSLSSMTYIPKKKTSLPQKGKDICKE
# Assay: Binding affinity to the leukotriene receptor (LTD4) from guinea pig lung parenchymal membranes assayed using [3H]LTD4 as radioligand
# Format: tissue-based, Lung parenchyma
# Details: not given
# Method in brief: (§1)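 Displacement of [3H]LTD4 from guinea pig lung parenchymal membranes; Ki is the mean of two experiments run in duplicate with separate batches, reported as pKi (-log Ki).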
row,Structure (SMILES),Ki [nM]
1,CCc1cn(Cc2ccc(C(=O)NS(=O)(=O)c3ccccc3C)cc2OC)c2cc(C(=O)NCC(CC)CC)ccc12,3.16
2,CCC(CC)CNC(=O)c1ccc2ccn(Cc3ccc(C(=O)NS(=O)(=O)c4ccccc4C)cc3OC)c2c1,12.6
3,CCC(CC)CNC(=O)c1ccc2c(c1)c(Cc1ccc(C(=O)NS(=O)(=O)c3ccccc3C)cc1OC)cn2Cc1ccccc1,1.26

# Other lines, results leading:
row,Ki [nM],Structure (SMILES)
1,6.31,CCCC(C)CNC(=O)c1ccc2c(c1)c(Cc1ccc(C(=O)NS(=O)(=O)c3ccccc3C)cc1OC)cn2C (stereo not drawn)
2,15.8,COc1cc(C(=O)NS(=O)(=O)c2ccccc2C)ccc1Cc1cn(C)c2ccc(C(=O)NCC(C)(C)C)cc12
3,63.1,COc1cc(C(=O)NS(=O)(=O)c2ccccc2C)ccc1Cc1cn(C)c2ccc(C(=O)N(C)CC(C)C)cc12
4,7.94,CCCCCCC(C)CNC(=O)c1ccc2c(c1)c(Cc1ccc(C(=O)NS(=O)(=O)c3ccccc3C)cc1OC)cn2C (stereo not drawn)
5,2.51,CCC(CC)CNC(=O)c1ccc2c(c1)c(Cc1ccc(C(=O)NS(=O)(=O)c3ccccc3C)cc1OC)cn2C1CCCC1
6,100,CCCC1CCN(C(=O)c2ccc3c(c2)c(Cc2ccc(C(=O)NS(=O)(=O)c4ccccc4C)cc2OC)cn3C)CC1

# Target: T1, Cysteinyl leukotriene receptor 1
# Assay: Binding affinity against leukotriene receptor (LTD4) from guinea pig lung parenchymal membranes using [3H]LTD4 as radio ligand
# Format: tissue-based, Lung parenchyma
# Details: not given
# Method in brief: as §1
row,Structure (SMILES),Ki [nM]
1,CCC(CC)CNC(=O)c1ccc2c(CCc3ccccc3)cn(Cc3ccc(C(=O)NS(=O)(=O)c4ccccc4C)cc3OC)c2c1,25.1
2,CCC(CC)CNC(=O)c1ccc2c(CC(C)C)cn(Cc3ccc(C(=O)NS(=O)(=O)c4ccccc4C)cc3OC)c2c1,6.31
3,CCCn1cc(Cc2ccc(C(=O)O)cc2OC)c2cc(C(=O)NCC(C)C)ccc21,2510
4,CCC(CC)CNC(=O)c1ccc2c(CC3CCCCC3)cn(Cc3ccc(C(=O)NS(=O)(=O)c4ccccc4C)cc3OC)c2c1,2.51
5,C/C=C\c1cn(Cc2ccc(C(=O)NS(=O)(=O)c3ccccc3C)cc2OC)c2cc(C(=O)NCC(CC)CC)ccc12,50.1
6,CCCn1cc(Cc2ccc(C(=O)NS(=O)(=O)c3ccccc3)cc2OC)c2cc(C(=O)NCC(CC)CC)ccc21,3.98
7,CCCc1cn(Cc2ccc(C(=O)NS(=O)(=O)c3ccccc3C)cc2OC)c2cc(C(=O)NCC(CC)CC)ccc12,1.26
8,CCC(CC)CNC(=O)c1ccc2c(CC3CCCC3)cn(Cc3ccc(C(=O)NS(=O)(=O)c4ccccc4C)cc3OC)c2c1,1

# Other lines, results leading:
row,Ki [nM],Structure (SMILES)
1,7.94,CCCn1cc(Cc2ccc(C(=O)NS(=O)(=O)c3ccccc3)cc2OC)c2cc(C(=O)NCC(C)C)ccc21
2,6.31,COc1cc(C(=O)NS(=O)(=O)c2ccccc2C)ccc1Cc1cn(C)c2ccc(C(=O)NCC(C)C)cc12
3,6.31,CCC(CC)CNC(=O)c1ccc2c(c1)c(Cc1ccc(C(=O)NS(=O)(=O)c3ccccc3Cl)cc1OC)cn2C

# System: Cavia porcellus
# Assay: Effective dose against LTD4-induced bronchoconstriction in guinea pig after peroral administration
# Format: functional
# Details: po
# Method in brief: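 Conscious guinea pigs challenged with LTD4 ("dyspnea" model) after oral or intravenous dosing; percent protection from LTD4-induced dyspnea plotted against dose to derive ED50; po/iv ratio taken from the oral and intravenous ED50 values.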
row,Structure (SMILES),ED50 [µmol/kg]
1,COc1cc(C(=O)NS(=O)(=O)c2ccccc2C)ccc1Cn1cc(C)c2ccc(NC(=O)CC3CCCC3)cc21,0.3
2,COc1cc(C(=O)NS(=O)(=O)c2ccccc2C)ccc1Cc1cn(C)c2ccc(C(=O)NCC(C)C)cc12,> 30

# Target: T2, Cysteinyl leukotriene receptor 1 (Cavia porcellus) (UniProt Q2NNR5)
# T2 sequence (whole entry): T1 sequence (Q2NNR5 whole entry)
# Assay: Binding affinity against leukotriene receptor (LTE4) from guinea pig tracheal spirals
# Format: tissue-based
# Details: not given
# Method in brief: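 Functional antagonism in isolated guinea pig tracheal spirals contracted with LTE4 as agonist; KB derived from concentration-response curves, n = number of curves.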
row,Structure (SMILES),pKB
1,COc1cc(C(=O)NS(=O)(=O)c2ccccc2C)ccc1Cn1cc(C)c2ccc(NC(=O)CC3CCCC3)cc21,9.3
2,CCC(CC)CNC(=O)c1ccc2c(CC(C)C)cn(Cc3ccc(C(=O)NS(=O)(=O)c4ccccc4C)cc3OC)c2c1,8.2
3,CCc1cn(Cc2ccc(C(=O)NS(=O)(=O)c3ccccc3C)cc2OC)c2cc(C(=O)NCC(CC)CC)ccc12,8.2
4,CCC(CC)CNC(=O)c1ccc2c(c1)c(Cc1ccc(C(=O)NS(=O)(=O)c3ccccc3C)cc1OC)cn2Cc1ccccc1,8.3
5,CCCn1cc(Cc2ccc(C(=O)NS(=O)(=O)c3ccccc3)cc2OC)c2cc(C(=O)NCC(CC)CC)ccc21,7.7
6,CCCc1cn(Cc2ccc(C(=O)NS(=O)(=O)c3ccccc3C)cc2OC)c2cc(C(=O)NCC(CC)CC)ccc12,8.8

# Results, then the compound that gave them:
row,pKB,Structure (SMILES)
1,7.6,CCCn1cc(Cc2ccc(C(=O)NS(=O)(=O)c3ccccc3)cc2OC)c2cc(C(=O)NCC(C)C)ccc21
2,8.5,CCCC(C)CNC(=O)c1ccc2c(c1)c(Cc1ccc(C(=O)NS(=O)(=O)c3ccccc3C)cc1OC)cn2C (stereo not drawn)
3,8.6,COc1cc(C(=O)NS(=O)(=O)c2ccccc2C)ccc1Cc1cn(C)c2ccc(C(=O)NCC(C)C)cc12
4,7.5,COc1cc(C(=O)NS(=O)(=O)c2ccccc2C)ccc1Cc1cn(C)c2ccc(C(=O)NCC(C)(C)C)cc12
5,7.5,CCCCCCC(C)CNC(=O)c1ccc2c(c1)c(Cc1ccc(C(=O)NS(=O)(=O)c3ccccc3C)cc1OC)cn2C (stereo not drawn)
